In brackets after ≈: the same amount, converted by molar mass.
Columns and labels:
NCI-H226 = experiment: Growth inhibition of human NCI-H226 cells; format: functional
COLO 205 = experiment: Growth inhibition of human COLO205 cells; format: functional; conditions: for EC50: read-out: ED50 (the source's name)
KB = experiment: Growth inhibition of human KB cells; format: functional; conditions: read-out: ED50 (the source's name)
Summary of the method: (§1)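 In-house cytotoxicity assay following an NCI protocol, run on a panel of human tumour lines: KB nasopharyngeal epidermoid carcinoma and HCT-8 ileocecal adenocarcinoma. Potency is reported as ED50 in µg/mL.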

SK-MEL-5 = experiment: Growth inhibition of human SK-MEL-5 cells; format: functional; conditions: for EC50: read-out: ED50 (the source's name)
Summary of the method: (§2)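 Tested at the NCI in its human disease-oriented in vitro screen of 60 tumour cell lines, following the Monks et al. methods. Activity is expressed as GI50, given as log molar values.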

HCT-8 = experiment: Growth inhibition of human HCT8 cells; format: functional; conditions: read-out: ED50 (the source's name); summary of the method: as §1
U-251 = experiment: Growth inhibition of human U251 cells; format: functional; summary of the method: as §2
KM-20L2 = experiment: Growth inhibition of human KM20L2 cells; format: functional
NCI-H322M = experiment: Growth inhibition of human NCI-H322M cells; format: functional
SR = experiment: Growth inhibition of human SR cells; format: functional; summary of the method: as §2
TK-10 = experiment: Growth inhibition of human TK10 cells; format: functional; summary of the method: as §2
[1] = Growth inhibition of human DMS144 cells; format: functional
CCRF-CEM = experiment: Growth inhibition of human CCRF-CEM cells; format: functional
Malme-3M = experiment: Growth inhibition of human MALME-3M cells; format: functional
DMS-273 = experiment: Growth inhibition of human DMS273 cells; format: functional
[2] = Growth inhibition of human OVACR8 cells; format: functional
SNB-75 = experiment: Growth inhibition of human SNB75 cells; format: functional; summary of the method: as §2
[3] = Growth inhibition of human LXFL529 cells; format: functional; conditions: LXFL 529
HCC 2998 = experiment: Growth inhibition of human HCC2998 cells; format: functional
[4] = Growth inhibition of human OVACR5 cells; format: functional
[5] = Growth inhibition of human […] cells; format: functional
M14 = experiment: Growth inhibition of human M14 cells; format: functional
[6] = Growth inhibition of human RPMI8266 cells; format: functional
SF-539 = experiment: Growth inhibition of human SF539 cells; format: functional; summary of the method: as §2
NCI-H522 = experiment: Growth inhibition of human NCI-H522 cells; format: functional
LOX IMVI = experiment: Growth inhibition of human LOX IMVI cells; format: functional
[7] = Growth inhibition of human OVACR4 cells; format: functional
DLD-1 = experiment: Growth inhibition of human DLD1 cells; format: functional
HCT-116 = experiment: Growth inhibition of human HCT116 cells; format: functional
SK-MEL-28 = experiment: Growth inhibition of human SK-MEL-28 cells; format: functional; summary of the method: as §2
SK-OV-3 = experiment: Growth inhibition of human SK-OV-3 cells; format: functional; summary of the method: as §2
UACC-62 = experiment: Growth inhibition of human UACC62 cells; format: functional; summary of the method: as §2
SF-268 = experiment: Growth inhibition of human SF268 cells; format: functional; summary of the method: as §2
MOLT-4 = experiment: Growth inhibition of human MOLT4 cells; format: functional
A549 = experiment: Growth inhibition of human A549 cells; format: functional
IGROV-1 = experiment: Growth inhibition of human IGROV1 cells; format: functional
M19-MEL = experiment: Growth inhibition of human M19-MEL cells; format: functional
NCI-H460 = experiment: Growth inhibition of human NCI-H460 cells; format: functional
SK-MEL-2 = experiment: Growth inhibition of human SK-MEL-2 cells; format: functional; summary of the method: as §2
ACHN = experiment: Growth inhibition of human ACHN cells; format: functional
K562 = experiment: Growth inhibition of human K562 cells; format: functional
SNB-19 = experiment: Growth inhibition of human SNB19 cells; format: functional; summary of the method: as §2
XF498 = experiment: Growth inhibition of human XF498 cells; format: functional; summary of the method: as §2
UO-31 = experiment: Growth inhibition of human UO31 cells; format: functional; summary of the method: as §2
[8] = Growth inhibition of human HL60(TB) cells; format: functional, HL-60(TB); conditions: HL-60
HCT-15 = experiment: Growth inhibition of human HCT15 cells; format: functional
SW-620 = experiment: Growth inhibition of human SW620 cells; format: functional; summary of the method: as §2
HOP-92 = experiment: Growth inhibition of human HOP92 cells; format: functional
786-0 = experiment: Growth inhibition of human 786-0 cells; format: functional

Q: Which GI50 (NCI-H226) does the source give for `COc1cc(CO)cc2c1[nH]c1ccccc12` [KOENOLINE] here?
A: 1.74 µM

Q: What about the TGI (NCI-H226; read-out: pTGI) of the same compound?
A: 5.25 µM

Q: For `CC1=CC(=O)c2c([nH]c3ccc(F)cc23)C1=O`, which EC50 (COLO 205) is on record?
A: 4.5 µg/mL (≈ 19.6 µM)

Q: And the EC50 (KB)?
A: 2.03 µg/mL (≈ 8.86 µM)

Q: What about the EC50 (SK-MEL-5) of the same compound?
A: 5.5 µg/mL (≈ 24 µM)

Q: What about the EC50 (HCT-8) of the same compound?
A: 4.76 µg/mL (≈ 20.8 µM)

Q: Which EC50 (COLO 205) does the source give for `CC1=CC(=O)c2c([nH]c3ccc(C)cc23)C1=O` here?
A: 3.2 µg/mL (≈ 14.2 µM)

Q: What about the EC50 (KB) of the same compound?
A: 4.6 µg/mL (≈ 20.4 µM)

Q: And the EC50 (SK-MEL-5)?
A: 5.29 µg/mL (≈ 23.5 µM)

Q: What about the EC50 (HCT-8) of the same compound?
A: 5.47 µg/mL (≈ 24.3 µM)

Q: With `CC1=CC(=O)c2[nH]c3ccc(Cl)cc3c2C1=O` as the compound, how does the EC50 (COLO 205) read?
A: > 20 µg/mL

Q: What about the EC50 (KB) of the same compound?
A: 4.39 µg/mL (≈ 17.9 µM)

Q: And the EC50 (SK-MEL-5)?
A: 0.83 µg/mL (≈ 3.38 µM)

Q: And the EC50 (HCT-8)?
A: 6.45 µg/mL (≈ 26.3 µM)

Q: What does the source list for `COc1cccc2c3c([nH]c12)C(=O)C(C)=CC3=O`?
A: EC50 (COLO 205): 5.18 µg/mL (≈ 21.5 µM); EC50 (KB): 0.92 µg/mL (≈ 3.81 µM); EC50 (SK-MEL-5): 5.5 µg/mL (≈ 22.8 µM); EC50 (HCT-8): 4.7 µg/mL (≈ 19.5 µM)

Q: Which results are given for `COc1ccc2c([nH]c3cc(O)c(C)cc32)c1CC=C(C)C`?
A: GI50 (U-251): 5.89 µM; GI50 (KM-20L2): 16.2 µM; GI50 (NCI-H322M): 10.7 µM; GI50 (SR): 7.24 µM; GI50 (COLO 205): 25.1 µM; GI50 (TK-10): 5.01 µM; GI50 [1]: 20.9 µM; GI50 (CCRF-CEM): 5.37 µM; GI50 (Malme-3M): 17.4 µM; GI50 (SK-MEL-5): 8.13 µM; GI50 (DMS-273): 8.51 µM; GI50 [2]: 4.47 µM; GI50 (SNB-75): 11.5 µM; GI50 [3]: 8.71 µM; GI50 (HCC 2998): 5.5 µM; GI50 [4]: 25.1 µM; GI50 [5]: 5.37 µM; GI50 (M14): 1.62 µM; GI50 [6]: 8.32 µM; GI50 (NCI-H226): 25.1 µM; GI50 (SF-539): 7.94 µM; GI50 (NCI-H522): 5.89 µM; GI50 (LOX IMVI): 4.37 µM; GI50 [7]: 22.4 µM; GI50 (DLD-1): 9.12 µM; GI50 (HCT-116): 12 µM; GI50 (SK-MEL-28): 25.1 µM; GI50 (SK-OV-3): 25.1 µM; GI50 (UACC-62): 9.12 µM; GI50 (SF-268): 9.55 µM; GI50 (MOLT-4): 4.9 µM; GI50 (A549): 8.51 µM; GI50 (IGROV-1): 2.29 µM; GI50 (M19-MEL): 12.3 µM; GI50 (NCI-H460): 5.62 µM; GI50 (SK-MEL-2): 25.1 µM; GI50 (ACHN): 9.33 µM; GI50 (K562): 5.75 µM; GI50 (SNB-19): 25.1 µM; GI50 (XF498): 25.1 µM; GI50 (UO-31): 14.5 µM; GI50 [8]: 7.94 µM; GI50 (HCT-15): 5.13 µM; GI50 (SW-620): 6.76 µM; GI50 (HOP-92): 7.94 µM; GI50 (786-0): 4.37 µM

Q: What does the source list for `CC1=CC(=O)c2[nH]c3ccc(F)cc3c2C1=O`?
A: EC50 (COLO 205): 9.19 µg/mL (≈ 40.1 µM); EC50 (KB): 5.25 µg/mL (≈ 22.9 µM); EC50 (SK-MEL-5): 2.51 µg/mL (≈ 11 µM); EC50 (HCT-8): 5.88 µg/mL (≈ 25.7 µM)

Q: For `CC1=CC(=O)c2c([nH]c3ccc(Cl)cc23)C1=O`, which EC50 (COLO 205) is on record?
A: 4.42 µg/mL (≈ 18 µM)

Q: And the EC50 (KB)?
A: 3.52 µg/mL (≈ 14.3 µM)

Q: What about the EC50 (SK-MEL-5) of the same compound?
A: 5.5 µg/mL (≈ 22.4 µM)

Q: What about the EC50 (HCT-8) of the same compound?
A: 5.5 µg/mL (≈ 22.4 µM)

Q: For `COc1ccc2[nH]c3c(c2c1)C(=O)C=C(C)C3=O`, which EC50 (COLO 205) is on record?
A: > 20 µg/mL

Q: And the EC50 (KB)?
A: 5.08 µg/mL (≈ 21.1 µM)

Q: And the EC50 (SK-MEL-5)?
A: 6.22 µg/mL (≈ 25.8 µM)

Q: And the EC50 (HCT-8)?
A: 6.03 µg/mL (≈ 25 µM)

— ChEMBL document CHEMBL1142636 (2000)
